experiment: Toxicity liver stage against HepG2, at 10uM; format: cell-based; set-up: test concentration 10 uM, cell line HepG2-A16-CD81EGFP; conditions: human, HepG2-A16-CD81EGFP cells; read-out: INHIBITION
Outline: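 Uninfected HepG2-A16-CD81EGFP cells, 3 × 10^3 per well, 1536-well, plated on prespotted compound at 10 μM final, parasite-free screening media added to match infected plates; puromycin 10 μM positive, DMSO 0.5% negative; run in parallel with 48 h PbLuc assay at 37 °C, 5% CO2; viability by CellTiter-Glo luminescence, normalized to controls.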

SMILES | cytotoxicity at 10 µM [%]
COc1ccc(-c2noc(-c3ccc(N4CCC[C@H]4CO)nc3)n2)cc1 | 11.1
NC(=O)NC(=O)CCn1ccc(-c2ccccc2)n1 | 5.2
CCc1cnc(N2CCC(=O)N(CC3CC3)C(C(C)C)C2)nc1 (centres undefined) | -6.28
COCCCN(C(=O)c1ccc(-n2ccnc2)cc1)C1CCN(C)CC1 | -15.8
N[C@@H]1CC[C@H](C(=O)NCc2ccc3nonc3c2)C1 | -5.35
Cn1cc(C[C@H]2[C@H](N3CCOCC3)CCN2C2CCOCC2)cn1 | 5.13
CCNS(=O)(=O)c1ccc(C)c(C(=O)N(CCC#N)Cc2ccco2)c1 | 5.44
COCc1nn(C)c2c1CN(C(=O)c1ccno1)CC2 | 12.7
CNC(=O)c1ccc2c(c1)C1(CCN(CCOC)CC1)C(=O)N2 | -1.92
O=C(c1ccoc1)N1CCCN(CC2CCOc3ccccc3C2)CC1 (centres undefined) | 0.0531
Cc1cc(CNc2cc(Cl)ccc2OCCS(C)(=O)=O)no1 | -2.27
O=C(c1ccncc1)N1CCCC2(CCN(c3cccnc3)C2=O)C1 (centres undefined) | -131
CN(Cc1cnc(N)nc1)C(=O)C1CCN(C(=O)C2CCCC2)CC1 | -1.42
CN1CC(=O)N(c2cnn(C)c2)CC12CCN(C(=O)c1ccsc1)C2 (centres undefined) | -1.37
c1ccc(-n2cc(CNC3CCc4ncnn4C3)nn2)cc1 (centres undefined) | -4.01
COc1ccccc1C(=O)NC(c1ccccn1)C1CCC(CN)CC1 (centres undefined) | -12.8
CCC(=O)N1CCN(CCn2cccn2)c2ncccc2C1 | -106
CCS(=O)(=O)N1CCC(OCCCc2ccccc2)C1 (centres undefined) | 8.59
Cn1cc(C(=O)Nc2ccc3c(c2)CN(C(=O)c2ccco2)CC3)nn1 | 0.0452
CN(CCc1cccs1)C(=O)Nc1cnn(CC2CCCO2)c1 (centres undefined) | -2.66
O=C(CC1CC1)N1Cc2nccn2CC(Cn2ncccc2=O)C1 (centres undefined) | 7.04
N#Cc1ccc(S(=O)(=O)NCCn2ccnc2)cc1Cl | 22.5

SMILES | cytotoxicity at 10 µM [%]
O=C(c1cccc2c1OCCO2)N1CCCC(n2ccnc2)C1 (centres undefined) | -6.92
CCC(CN1CCCC1)NC(=O)Cc1c(C)[nH]c2c(C)cc(C)cc12 (centres undefined) | 14.6
O=C(CC1CC1)N[C@@H]1CN(Cc2ccccn2)C[C@@H]2CCCO[C@@H]21 | 6.09
Cc1ccc(C(=O)NS(=O)(=O)Cc2ccccc2)cc1S(C)(=O)=O | 3.09
COCCn1c(CN2CCCCO2)cnc1S(=O)(=O)CC1CCCCC1 | -6.58
CCN(CC)C(CNCc1ccc(C)o1)c1ccco1 (centres undefined) | 3.23
CCn1ncc2c1C(COC)CN(Cc1ccco1)C2 (centres undefined) | 7.1
Cn1ccnc1CN1CCO[C@H]2C(CNC(=O)c3ccco3)CC[C@@H]21 (some centres undefined) | 3.62
CN(C)c1ncc(NC(=O)c2ccccc2C(F)(F)F)cn1 | -9.66
CN(C)C(=O)CN1CCO[C@H]2CN(c3ccccn3)C[C@H]21 | 8.16
CCC(C)C(=O)NCc1c(C)nn(C)c1N1CCCN(C)CC1 (centres undefined) | 4.24
Cc1nc(-c2cccc(C(=O)N(C)C)c2)cs1 | 1.77
COCCc1noc(CN2CC(C)(c3ccccc3)CCC2=O)n1 (centres undefined) | 3.1
Cc1cccc(N2N=C(C(=O)NC(C)CCc3ccco3)CCC2=O)c1 (centres undefined) | -10.1
CS(=O)(=O)NC[C@]12COC[C@H]1CN(CCc1ccccc1)C2 | 12.3
O=C(c1ccc(C(F)(F)F)cc1)N1C[C@@H](CN2CCCCC2)[C@@H](CO)C1 | 0.313
COc1ccccc1CN(CC1CCCO1)C(=O)c1scnc1C (centres undefined) | 2.01
CC(C)NC(=O)N1CC[C@@H]2CN(S(C)(=O)=O)CCO[C@@H]2C1 | -102
COc1ccc2c(c1)CN(Cc1nc3ccsc3c(=O)[nH]1)CC2 | -4.64
COC(=O)N1CCC(Nc2cccc(F)c2C(C)=O)CC1 | 12.7
COc1ccc(CN2CCC3(CC2)CCN(CC(C)C)C3=O)cc1 | 3.17
COc1ccc(CN2CCn3cc(CN4CCCCC4)nc3C2)cc1 | 4.7

SMILES | cytotoxicity at 10 µM [%]
c1ccc(OC2CCCC2)c(CNC2CCc3ncnn3C2)c1 (centres undefined) | -5.43
O=C(c1c2c(NCC3CC3)ncnc2n2ccccc12)N1CCOCC1 | 9.82
CNc1ncccc1CN1CCCCC1c1cc(C)n2ccnc2n1 (centres undefined) | -2.17
Cc1cnc(C(=O)N2CCCC(n3ccnc3C)C2)cn1 (centres undefined) | -10.8
COCc1cccc(CNCc2c(C)nn(C)c2N2CCOCC2)c1 | -8.93
CC(C)c1nc2cc(NC(=O)c3n[nH]c4c3CCC4)ccc2n1C | -5.37
CNC(=O)[C@@H]1COC[C@H]2CN(C(=O)COc3ccccc3)C[C@H]21 | -1.65
CC(C)CCN(C)Cc1ccccc1-c1nc(C(C)C)cc(=O)[nH]1 | 5.46
CN1CCN(C(=O)c2ccc(Cn3cc(Br)cn3)cc2)CC1 | -3.7
Cc1nn(C)cc1C(=O)NCc1csc(C2CC2)n1 | -4.1
Cc1ccc(N2CCCC(Nc3nn4cc(C)nc4s3)C2)nn1 (centres undefined) | -5.78
CC(C)c1nccc(C2CC(=O)Nc3n[nH]c(C4CCC4)c32)n1 (centres undefined) | -14.6
O=C(c1ccc[nH]1)N1CCO[C@]2(CCC[C@@H]2COc2cccnc2)C1 | 9.46
O=C1NCC2(CCN(C(=O)c3ccc4c(c3)CCCO4)CC2)O1 | -5.8
COc1ccc(Br)c(C(=O)NC(CC(=O)O)c2cccs2)c1 (centres undefined) | -3.48
Cc1nccn1C1(C(=O)O)CCN(Cc2ccc3occc3c2)CC1 | -1.61
O=C(CCNS(=O)(=O)c1ccccc1)NCc1ccoc1 | -0.886
CC(C)OCCN(C)C(C)c1cccc(S(N)(=O)=O)c1 (centres undefined) | -8.6
Cn1ccnc1CNc1nccc(-c2ncnn2C)n1 | -6.47
OCCn1nccc1C1CCN(CCOc2ccccc2Cl)CC1 | -5.04
O=C(CCN1CCCC1C1CCCCC1)N1CCc2sccc2C1 (centres undefined) | -11
CCNc1c(NC(=O)NC(C)C)c(=O)oc2ccccc12 | 1.1

SMILES | cytotoxicity at 10 µM [%]
CC1CCCCN1C1CN(c2ccnc(C(=O)NCc3ccco3)c2)C1 (centres undefined) | 2.29
Cn1[nH]c(CNc2cccc(Cl)c2)nc1=O | -0.165
COCC(=O)N1CCOCC2(CCN(Cc3cccs3)C2)C1 (centres undefined) | -6.16
CC(=O)Nc1ncc(S(=O)(=O)Nc2cccc(O)c2)s1 | 8.49
CCCS(=O)(=O)N1CCN(c2ccnc(N3CCCC3)n2)CC1 | -11.3
CN1CCOC(C(=O)Nc2ccc3c(c2)nc(C2CC2)n3C)C1 (centres undefined) | -5.5
CCCNC(=O)N1CCc2ccc(S(=O)(=O)N3CCN(C)CC3)cc2C1 | -10
Cn1c(CCC(=O)N2CCC3(CCCO3)CC2)nc2cccnc21 | 0.592
CCNc1nc(-c2cccnc2)c(-c2ccnc(NS(C)(=O)=O)n2)s1 | -12.3
COCCn1c2c(ccc1=O)CC(NC(=O)c1cscn1)CC2 (centres undefined) | -97
CNc1nc(CNC(=O)Nc2cccc(F)c2)cs1 | -5.45
CN1C(=O)[C@@H]2CC[C@H]1CN(Cc1cccc(OCc3ccccn3)c1)C2 | 5.52
CCN(Cc1ccc2c(c1)OCO2)C(=O)c1ccc(=O)n(C)c1 | 15.9
CC(=O)N1C[C@H]2CNC[C@@]2(C(=O)NCCOc2ccccc2F)C1 | 2.8
Cc1ncsc1CN1CC[C@H]2OCC[C@@]2(C(=O)N2CCCO2)C1 | -0.0653
Cc1noc(C)c1CN1CCC(N(C)Cc2nnc(C3CC3)n2C)C1 (centres undefined) | -4.03
CN(C)C(=O)COCc1cncc2c1CCN(Cc1cnn(C)c1)C2 | -3.48
Cc1cccc(-c2noc([C@@H]3Cc4nc[nH]c4CN3)n2)c1 | 0.442
CSc1ccc(CN(C(=O)c2cc[nH]n2)C2CC2)cc1 | -44.4
CC(Cn1cccn1)NC(=O)N1CCN(Cc2ccncc2)CC1 (centres undefined) | -20.8
CCc1nnc2n1CCN(C(=O)CN(C)Cc1ccccc1)C2 | -6.22
O=C(O)c1cncc(Cc2ccc(F)cc2)c1 | 2.39

SMILES | cytotoxicity at 10 µM [%]
N#Cc1ccc(C(=O)O)nc1C=Cc1cccc(Br)c1 | 5.09
O=C(c1[nH]c2ccc(Cl)cc2c1Cl)N1CCC2(CC1)OCCO2 | 23.5
CCCOc1ccc(C(=O)N2CC[C@@H]3CC[C@H](C2)N3)cc1Cl | -6.94
COCC1CC2(CCN(C(=O)C3CCSCC3)CC2)CO1 (centres undefined) | -8.93
CN(C)[C@@H]1CCN(C(=O)Cc2cccs2)[C@H]1Cc1cnn(C)c1 | -72.2
CSCC(C)(O)CNC(=O)c1ccc(F)cc1Br (centres undefined) | 0.369
Cc1nc(CN2CCC(N(C)Cc3nnc(C4CC4)n3C)C2)oc1C (centres undefined) | -16.1
Cc1cc(C)nc(-n2nc(C)c3c2NC(=O)CSC3c2cnn(C)c2)n1 (centres undefined) | -36.5
CC(C)CNC(=O)C1=NOC2(CCN(Cc3ccc(C(C)C)cc3)C2)C1 (centres undefined) | 32.3
CCN(CC)C(=O)c1cc(Br)cc(S(=O)(=O)N2CCOCC2)c1F | -2.43
O=C(CCn1cccn1)N1C[C@H]2CC[C@@H](C1)N(Cc1ccccn1)C2=O | -13.6
CC(C)NC(=O)[C@H]1C[C@@H]2[C@@H](C1)OCCN2Cc1ccco1 | 4.08
CCC(C)(CC(=O)OC)NCc1c(C)noc1C (centres undefined) | -3.19
Cc1cc(CNCc2c(C)nn(C)c2N2CCOCC2)no1 | -8.11
CNC(=O)Cc1cc2nccc(-c3c(OC)cccc3OC)n2n1 | -10.4
CN1CCCC1(CCCc1cccnc1)C(=O)NCc1nccn1C (centres undefined) | 0.732
CN(C)S(=O)(=O)N1CCOC(c2cccc(-c3cncnc3)n2)C1 (centres undefined) | 3.71
COCc1nc(C(=O)NS(=O)(=O)c2ccc(C)c(C)c2)cs1 | -8
NC(=O)c1cccc(CC2CCN(C(=O)CO)C2)c1 (centres undefined) | -23.7
CCOC(=O)c1c(NC(=O)CN2CCN(C(C)=O)CC2)sc(C)c1C | 1.15
CCOc1ccccc1N1CCN(CC2(O)CCCNC2)CC1 (centres undefined) | -2.36
